Assay [1] deals with Oocyte. Nature of the assay: Allosteric modulation of gamma-aminobutyric acid receptor A alpha1beta2gamma2S expressed in Xenopus oocytes assessed as potentiation of GABA-mediated chloride current at 30 uM by voltage clamp analysis. The class given is cell-based. An outline of the steps:
(§1)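 Oocytes were injected with α1β2γ2S, α1β3γ2S, α2β2γ2S, α3β2γ2S or α5β2γ2S cRNAs at a 1:1:10 ratio. Two-electrode voltage clamp was run 1–5 days post-injection in HEPES-buffered saline at pH 7.4. Compounds in GABA EC5–10 (3–10 μM) were given by automated fast perfusion: screening at 10 and 100 μM (n = 2), otherwise concentration series. Potentiation = I(GABA+Comp)/IGABA − 1, with nonlinear regression fits.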

The test system of assay [2] is Oocyte. The assay can be described thus: Allosteric modulation of gamma-aminobutyric acid receptor A alpha1beta2gamma2S expressed in Xenopus oocytes assessed as potentiation of GABA-mediated chloride current at 100 uM by voltage clamp analysis. The class given is cell-based. An outline of the steps: as §1
The target of assay [3] is T1, GABA-A receptor; GABA-A site (alpha1/beta2 interface) (Homo sapiens) (UniProt P14867+P47870). The assay can be described thus: Allosteric modulation of gamma-aminobutyric acid receptor A alpha1beta2 expressed in Xenopus oocytes assessed as potentiation of GABA-mediated chloride current at 30 uM by voltage clamp analysis. The class given is cell-based. The settings on record: Oocyte.

The target of assay [4] is T1, GABA-A receptor; GABA-A site (alpha1/beta2 interface) (Homo sapiens). Nature of the assay: Allosteric modulation of gamma-aminobutyric acid receptor A alpha1beta2 expressed in Xenopus oocytes assessed as potentiation of GABA-mediated chloride current at 100 uM by voltage clamp analysis. The class given is cell-based. The note with it: Oocyte.
Assay [5] deals with Oocyte. Nature of the assay: Agonist activity at gamma-aminobutyric acid receptor A alpha1beta1gamma2S expressed in Xenopus oocytes assessed as potentiation of GABA-mediated chloride current at 300 uM by voltage clamp analysis. The class given is functional, cell-based. The procedure, abridged:
(§2)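 α1β1γ2S cRNAs (3:1:10) injected into Xenopus oocytes and recorded 1–5 days later by two-microelectrode voltage clamp. Bath was 90 mM NaCl, 1 mM KCl, 1 mM MgCl2, 1 mM CaCl2, 5 mM HEPES, pH 7.4. Compound was co-applied by fast perfusion with GABA at EC5–10 (3–10 μM). Enhancement = I(GABA+Comp)/IGABA − 1. Concentration-response curves fitted by nonlinear regression.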

The subject of assay [6] is Oocyte. Nature of the assay: Agonist activity at gamma-aminobutyric acid receptor A alpha1beta2gamma2S expressed in Xenopus oocytes assessed as potentiation of GABA-mediated chloride current by voltage clamp analysis. The class given is functional, cell-based. An outline of the steps:
as §1

In assay [7] the test system is Oocyte. The assay can be described thus: Agonist activity at gamma-aminobutyric acid receptor A alpha1beta3gamma2S expressed in Xenopus oocytes assessed as potentiation of GABA-mediated chloride current by voltage clamp analysis. The class given is functional, cell-based. The procedure, abridged:
as §1

The subject of assay [8] is Oocyte. The assay can be described thus: Agonist activity at gamma-aminobutyric acid receptor A alpha2beta2gamma2S expressed in Xenopus oocytes assessed as potentiation of GABA-mediated chloride current by voltage clamp analysis. The class given is functional, cell-based. An outline of the steps:
as §1

Assay [9] relates to Oocyte. Nature of the assay: Agonist activity at gamma-aminobutyric acid receptor A alpha3beta2gamma2S expressed in Xenopus oocytes assessed as potentiation of GABA-mediated chloride current by voltage clamp analysis. The class given is functional, cell-based. An outline of the steps: as §1
In assay [10] the test system is Oocyte. The assay can be described thus: Agonist activity at gamma-aminobutyric acid receptor A alpha5beta2gamma2S expressed in Xenopus oocytes assessed as potentiation of GABA-mediated chloride current by voltage clamp analysis. The class given is functional, cell-based. The procedure, abridged: as §1
Assay [11] concerns Oocyte. The assay can be described thus: Allosteric modulation of gamma-aminobutyric acid receptor A alpha1beta2gamma2S expressed in Xenopus oocytes assessed as potentiation of GABA-mediated chloride current at 500 uM by voltage clamp analysis relative to control. The class given is cell-based. An outline of the steps:
as §1

Assay [12] concerns Oocyte. The assay can be described thus: Allosteric modulation of gamma-aminobutyric acid receptor A alpha5beta2gamma2S expressed in Xenopus oocytes assessed as potentiation of GABA-mediated chloride current at 0.1 to 500 uM by voltage clamp analysis relative to control. The class given is cell-based. The procedure, abridged: as §1
In assay [13] the test system is Oocyte. The assay can be described thus: Allosteric modulation of gamma-aminobutyric acid receptor A alpha3beta2gamma2S expressed in Xenopus oocytes assessed as potentiation of GABA-mediated chloride current at 0.1 to 500 uM by voltage clamp analysis relative to control. The class given is cell-based. An outline of the steps:
as §1

In assay [14] the test system is Oocyte. The assay can be described thus: Allosteric modulation of gamma-aminobutyric acid receptor A alpha2beta2gamma2S expressed in Xenopus oocytes assessed as potentiation of GABA-mediated chloride current at 0.1 to 500 uM by voltage clamp analysis relative to control. The class given is cell-based. An outline of the steps:
as §1

Assay [15] has as its system Oocyte. The assay can be described thus: Allosteric modulation of gamma-aminobutyric acid receptor A alpha1beta3gamma2S expressed in Xenopus oocytes assessed as potentiation of GABA-mediated chloride current at 0.1 to 500 uM by voltage clamp analysis relative to control. The class given is cell-based. The procedure, abridged:
as §1

The subject of assay [16] is Oocyte. The assay can be described thus: Allosteric modulation of gamma-aminobutyric acid receptor A alpha1beta1gamma2S expressed in Xenopus oocytes assessed as potentiation of GABA-mediated chloride current at 0.1 to 500 uM by voltage clamp analysis relative to control. The class given is cell-based. The procedure, abridged: as §2
Assay [17] can be described thus: (§3) Allosteric modulation of gamma-aminobutyric acid receptor A alpha5beta2gamma2S expressed in Xenopus oocytes assessed as potentiation of GABA-mediated chloride current by voltage clamp analysis relative to control. The class given is cell-based. The note with it: Oocyte. An outline of the steps: as §1
In assay [18] the test system is Oocyte. The description is as §3. The class given is cell-based. The procedure, abridged: as §1
Assay [19] is described as follows: (§4) Allosteric modulation of gamma-aminobutyric acid receptor A alpha3beta2gamma2S expressed in Xenopus oocytes assessed as potentiation of GABA-mediated chloride current by voltage clamp analysis. The class given is cell-based. The settings on record: Oocyte. An outline of the steps:
as §1

For assay [20], the system named is Oocyte. The assay is described as §4. The class given is cell-based. The procedure, abridged: as §1
A short description of assay [21]: (§5) Allosteric modulation of gamma-aminobutyric acid receptor A alpha2beta2gamma2S expressed in Xenopus oocytes assessed as potentiation of GABA-mediated chloride current by voltage clamp analysis. The class given is cell-based. The note with it: Oocyte. The procedure, abridged:
as §1

In assay [22] the test system is Oocyte. Described as §5. The class given is cell-based. An outline of the steps: as §1
Assay [23] is described as follows: (§6) Allosteric modulation of gamma-aminobutyric acid receptor A alpha1beta3gamma2S expressed in Xenopus oocytes assessed as potentiation of GABA-mediated chloride current by voltage clamp analysis. The note with it: Oocyte. The class given is cell-based. The procedure, abridged:
as §1

For assay [24], the system named is Oocyte. The description is as §6. The class given is cell-based. The procedure, abridged:
as §1

A short description of assay [25]: (§7) Allosteric modulation of gamma-aminobutyric acid receptor A alpha1beta2gamma2S expressed in Xenopus oocytes assessed as potentiation of GABA-mediated chloride current by voltage clamp analysis. The class given is cell-based. The settings on record: Oocyte. An outline of the steps:
as §1

Assay [26] has as its system Oocyte. The description is as §7. The class given is cell-based. The procedure, abridged: as §1
A short description of assay [27]: (§8) Allosteric modulation of gamma-aminobutyric acid receptor A alpha1beta1gamma2S expressed in Xenopus oocytes assessed as potentiation of GABA-mediated chloride current by voltage clamp analysis. The class given is cell-based. The settings on record: Oocyte. The procedure, abridged:
as §2

The test system of assay [28] is Oocyte. The assay is described as §8. The class given is cell-based. The procedure, abridged: as §2
In assay [29] the test system is Oocyte. The assay can be described thus: Allosteric modulation of gamma-aminobutyric acid receptor A alpha1beta2gamma2S expressed in Xenopus oocytes assessed as potentiation of GABA-mediated chloride current at 10 uM by voltage clamp analysis relative to control. The class given is cell-based. An outline of the steps:
as §1

In assay [30] the test system is Oocyte. Nature of the assay: Allosteric modulation of gamma-aminobutyric acid receptor A alpha1beta2gamma2S expressed in Xenopus oocytes assessed as potentiation of GABA-mediated chloride current at 100 uM by voltage clamp analysis relative to control. The class given is cell-based. An outline of the steps:
as §1

For assay [31], the system named is Oocyte. The assay can be described thus: Allosteric modulation of gamma-aminobutyric acid receptor A alpha1beta2gamma2S expressed in Xenopus oocytes assessed as potentiation of GABA-mediated chloride current at 0.1 to 500 uM by voltage clamp analysis relative to control. The class given is cell-based. An outline of the steps: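 Two-electrode voltage clamp on Xenopus oocytes injected with α1, β2, γ2S cRNA at a 1:1:10 ratio, recorded on days 1–5 at a holding potential of […]. Bath: 90 mM NaCl, 1 mM KCl, 1 mM MgCl2, 1 mM CaCl2, 5 mM HEPES pH 7.4. Compound was co-applied by fast perfusion with GABA EC5-10 (typically 3–10 μM). Potentiation was calculated as I(GABA+Comp)/IGABA − 1, and concentration-response curves were fitted by nonlinear regression.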

The results in this text go back to ChEMBL document CHEMBL2146456, “Identification and characterization of GABA(A) receptor modulatory diterpenes from Biota orientalis that decrease locomotor activity in mice” (J Nat Prod, 2011).

The source made the active and inactive calls. No cut-off for these calls is given here.

For `C=C[C@@]1(C)CC[C@H]2C(=CC[C@@H]3[C@]2(C)CCC[C@@]3(C)C(=O)O)C1` [ISOPIMARIC ACID], the result (in the assay on Oocyte [1]; in the assay on Oocyte [2]; in [3]; in [4]) was Active. Also, the outcome in the assay with Oocyte [5], with Oocyte [6], in the assay with Oocyte [7], with Oocyte [8], in the assay with Oocyte [9] and in the assay with Oocyte [10] was inactive. The Imax in the assay with Oocyte [11] was determined as 425%; in the assay on Oocyte [12], 472%; in the assay on Oocyte [13], 1070%; in the assay with Oocyte [14], 1030%; in the assay with Oocyte [15], 476%; in the assay on Oocyte [16], 716%. Further, the half-maximal effective concentration (EC50) in assay [17] turned out to be 317 µM; in assay [19], 724 µM; in assay [21], 365 µM; in [23], 257 µM; in assay [25] it was 142 µM; in [27], 290 µM. Moreover, the Activity result in the assay with Oocyte [18], in the assay with Oocyte [20], in the assay with Oocyte [22], with Oocyte [24], in the assay on Oocyte [26] and in the assay on Oocyte [28] was “Dose-dependent effect” in each case.
For `C=C[C@]1(C)C=C2CC[C@H]3[C@](C)(C=O)[C@@H](O)CC[C@]3(C)[C@H]2CC1`, the results for the Imax in the assay with Oocyte [29] and with Oocyte [30] were 3.8% and 3%, respectively.
For `Cc1nnc2n1-c1ccc(Cl)cc1C(c1ccccc1Cl)=NC2` [TRIAZOLAM], in the assay with Oocyte [31], the Imax turned out to be 253%. Moreover, in [25], the 50% effective concentration (EC50) was 0.022 µM.
Consider `C=C1CC[C@@H]2[C@](C)(CCC[C@]2(C)C(=O)OC)[C@H]1CCC1=CCOC1=O`, for which the Imax in the assay with Oocyte [29] was -13.4%; with Oocyte [30], -13.1%.
